# Source: PubChem (several laboratories)
# An excerpt weighted towards active compounds, which were near 2.2% of everything screened.
# Exocytosis inh: blocks lytic granule exocytosis; TALL-104 LAMP-1 surface exposure, flow cytometry; cells stimulated with thapsigargin and PMA; inhibition, % at 10 µM; actives 0.66% (n = 360,000); AID 651702;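 active means inhibition above about 55%, limit read from the data; inconclusive means no clear call, values can overlap the other calls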
# Myeloid diff 2: promotes myeloid progenitor differentiation | ER-HoxA9 myeloid progenitors, lysozyme-GFP differentiation, flow cytometry | calls only at 10 µM | actives 1% (n = 360,000);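 active means normalized GFP-positive differentiation at or above the plate's own cutoff, the solvent-only control mean plus 3 SD; inconclusive means no clear call, values can overlap the other calls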;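 further: cells exposed to compound for four days before flow analysis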
# CSN inh: blocks human CSN-mediated cullin deneddylation | Q92905 | Purified CSN, SCF-Nedd8-OG deneddylation, fluorescence polarization | inhibition, % at 12.5 µM | actives 0.38% (n = 360,000) | AID 651999;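 active means pattern-corrected inhibition above about 35%, with an unprinted fluorescence ratio check between 0.5 and 1.5, limit read from the data, passing the limit was not always enough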;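 further: 0% = enzyme with substrate and 100% = substrate without enzyme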
#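 test system = HEK293T-derived human Csn5 enzyme | amount = 0.24 nM Csn5 enzyme, final concentration | medium = Tris/NaCl/DTT buffer, pH 7.5 | schedule = 90 min reaction at room temperature | signal = FP | evaluation = inhibition of Csn5 cleavage, % | compound dosing = single dose of 12.5 µM compound with 0.25% DMSO | probe or stimulus = 10 nM SCFSkp2-Nedd8OG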
# HNF4A DNA FP: change in binding of human HNF4 alpha to DNA; HNF4a-FITC DNA binding, fluorescence polarization, 1 h; activity change, % at 10 µM; actives 0.3% (n = 360,000); AID 1224865; in the data active means activity change above about 30%, passing the limit was not always enough
# Target sequence (P41235 whole entry, looked up): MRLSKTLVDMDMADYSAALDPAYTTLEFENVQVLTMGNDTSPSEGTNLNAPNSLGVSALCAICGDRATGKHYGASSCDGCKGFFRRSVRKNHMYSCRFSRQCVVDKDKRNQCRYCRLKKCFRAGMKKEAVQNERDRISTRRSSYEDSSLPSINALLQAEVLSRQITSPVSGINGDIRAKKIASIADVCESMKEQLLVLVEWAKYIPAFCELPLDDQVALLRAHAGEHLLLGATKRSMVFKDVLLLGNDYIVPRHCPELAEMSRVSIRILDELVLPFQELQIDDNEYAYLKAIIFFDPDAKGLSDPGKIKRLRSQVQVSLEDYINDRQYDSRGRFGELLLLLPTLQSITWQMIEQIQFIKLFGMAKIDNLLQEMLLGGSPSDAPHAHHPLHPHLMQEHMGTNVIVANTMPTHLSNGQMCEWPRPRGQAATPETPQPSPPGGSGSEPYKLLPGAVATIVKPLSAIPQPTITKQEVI
# Myeloid diff CP1: promotes myeloid progenitor differentiation; shares compounds with Myeloid diff 2; actives 2% (n = 2,300); calls only; ER-HoxA9 myeloid progenitors, GFP/Mac1 double-positive flow;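 active means share of green or green-and-red cells above 9 and 9% in run 1 or 4 and 3% in run 2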
# GFP autofluor: flagged as fluorescent in myeloid differentiation counter-screen; shares compounds with Myeloid diff 2; ER-HoxA9 myeloid progenitors, no estrogen, GFP autofluorescence flow cytometry; vehicle wells 0%, positive control 100%; fluorescence response, % (test concentration not listed); actives 7.4% (n = 2,300);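 active means over 5% cells positive for green fluorescent reporter, or over 2% positive for both it and APC stain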;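 further: range taken on the double positive population between DMSO and positive control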
# Starred values were filed as active, the others as inactive; i = inactive; ? = inconclusive; . = no result given; + = active, no number.
SMILES,Exocytosis inh,Myeloid diff 2,CSN inh,HNF4A DNA FP,Myeloid diff CP1,GFP autofluor
C=CCn1c(SCC(=O)Nc2cc(C)on2)nc2ccccc21,-4.9,i,7.5,-0.7,.,.
CC1C(=O)N2CCCc3cc(NC(=O)CC(C)(C)C)cc1c32 (centres undefined),-3.4,i,3.2,3.6,.,.
Cc1cccc(N2CC(C(=O)NC3CCCCCC3)CC2=O)c1C (centres undefined),4.6,i,-0.7,-1.8,.,.
C=CCN(CC=C)Cc1cc(=O)oc2cc(C)c(Cl)cc12,-0.3,i,-2.5,0.8,.,.
Cc1ccc(/C=C2\SC(=S)N(C3CCS(=O)(=O)C3)C2=O)o1 (centres undefined),2.0,i,31.3,17.4,.,.
COCCn1c(SCC(=O)Nc2ccc3c(c2)OCCO3)nnc1C(C)C,?,i,-1.3,2.5,.,.
O=C1CCC/C(=N/NC(=O)c2sc3ccccc3c2Cl)C1,-2.8,i,-1.9,149.1,i,0.0
O=C(CN1C(=O)/C(=C\c2ccccc2Br)Oc2ccccc21)NCCCN1CCOCC1,34.2,i,-1.1,-0.3,.,.
Clc1ccc(-c2cnnc(-c3ccccn3)n2)cc1,-16.8,i,-5.1,0.7,.,.
CCCCCCN1CCN(C2CN(Cc3cn(Cc4ccc(C)cc4)nn3)S(=O)(=O)C2)CC1 (centres undefined),12.8,i,0.3,-4.7,i,0.0
CC(C)Oc1ccc(N2CC(C(=O)Nc3ccccc3C(=O)NC3CC3)CC2=O)cc1 (centres undefined),12.3,i,-2.0,-0.9,.,.
COc1cccc(NC(=S)Nc2cccc3ccccc23)c1,-0.1,i,21.7,3.1,i,0.0
CC(=O)Nc1ccc(-c2ccnc3c2CC(C(=O)Nc2cccc(N(C)C)c2)O3)cc1 (centres undefined),-5.1,+,-3.8,-4.1,i,0.0
CC(NC(=O)c1ccccc1SCC(=O)N1CCCC1)c1ccc(F)cc1 (centres undefined),1.0,i,-3.7,3.0,.,.
C=CCNC(=O)COc1ccc(N(C)S(=O)(=O)c2ccc(NC(C)=O)cc2)cc1,2.2,i,-4.9,-0.1,i,0.4
CC1=CC(C)(C)N(C(=O)CCl)c2ccccc21,-0.6,i,-2.3,4.0,.,.
C[C@@H]1CN([C@@H](C)CO)C(=O)CCCn2nncc2CO[C@H]1CN(C)C(=O)Nc1ccc2c(c1)OCO2,3.3,i,-3.5,0.9,.,.
CCOC(=O)C1=C(O)/C(=C/c2ccc(-c3ccccc3C(=O)O)o2)SC1=Nc1ccc(OC)cc1,12.5,i,34.6,19.3,.,.
O=C(C=CC(=O)OC1CCCCC1)OC1CCCCC1,33.1,i,-1.7,-5.4,.,.
CCO[C@@H]1OC(C(N)=O)=C[C@H](C(C)(C)C)[C@H]1CCCO,0.5,i,0.0,9.1,.,.
N#Cc1c(N)n(-c2cccc(C(=O)O)c2)c2nc3ccccc3nc12,-0.8,+,32.6,21.0,i,0.5
COc1ccccc1Nc1nc2c(s1)CCC2,1.0,i,0.9,5.8,i,0.4
COc1ccc(C(=O)CSc2ncnc3nc[nH]c23)cc1,-10.7,+,0.7,0.3,i,0.2
COC(=O)c1ccc(NC(=O)CCn2c(=O)oc3ccccc32)cc1,0.3,i,1.7,0.1,.,.
COc1ccccc1NC(=O)c1cccc(S(=O)(=O)N2CCN(c3ccccc3)CC2)c1,7.3,i,-2.5,-2.5,i,0.0
SMILES,Exocytosis inh,Myeloid diff 2,CSN inh,HNF4A DNA FP,Myeloid diff CP1,GFP autofluor
Cn1c(=O)c2c(nc(SCC(=O)N3c4ccccc4CCc4ccccc43)n2C)n(C)c1=O,-0.1,+,-0.7,2.1,i,0.3
CCN1CCN(S(=O)(=O)c2ccc(Cl)c(C(=O)N(C)CC(=O)Nc3c(C)cccc3C)c2)CC1,-4.0,i,-1.9,-2.2,.,.
COc1ccc(-c2cc(C(F)(F)F)nc(S(C)(=O)=O)n2)cc1,39.6,i,0.3,-3.2,.,.
Cc1cc(/C=C2/SC(=O)NC2=O)c(C)n1-c1ccc(N2CCOCC2)cc1,3.2,i,-5.7,-0.5,.,.
CC(C)CN(C(=O)CCC1CCCCC1)c1c(N)n(CC(C)C)c(=O)[nH]c1=O,10.6,i,-4.2,-1.6,.,.
COc1cc(OC)cc(-c2c(-c3ccsc3)c3cc(Br)ccc3n2C)c1,-6.8,i,11.7,4.5,.,.
Cn1cc(S(=O)(=O)N2CCCC2)cc1C(=O)O,-3.2,i,-2.5,-1.1,.,.
Cc1cc(CN2CCC(n3nccc3NC(=O)c3ccccc3C)CC2)n[nH]1,-3.5,i,1.5,-0.1,.,.
CCC(=O)Nc1cccc(NC(=O)CSc2nnc(C3CC3)n2C)c1,1.8,i,-3.0,-0.4,i,0.4
N#C/C(C(N)=O)=C1/SC(Cc2ccc(F)cc2)C(=O)N1c1ccccc1 (centres undefined),12.5,i,0.4,2.5,i,4.0
CCN(CC(=O)Nc1ccccc1C(F)(F)F)C(=O)COc1cccc2c1OC(C)(C)C2,-0.6,i,6.9,-0.6,.,.
CCOc1cc(/C=C2/C(=N)N3C(=NC2=O)SN=C3S(=O)(=O)CC)ccc1OC(=O)c1ccco1,-1.7,i,29.8,26.5,.,.
C[C@@H]1CN([C@H](C)CO)C(=O)CCCn2nncc2CO[C@H]1CN(C)Cc1ccc(Oc2ccccc2)cc1,4.0,i,3.1,-0.5,.,.
C#CCOCCOCCOCCNc1nc(N2CCN(C(=O)C([C@@H](C)CC)n3cc(C(N)CC(C)C)nn3)CC2)nc(N2CCN(C(=O)[C@H](CCC(=O)O)n3cc(C(N)Cc4ccc(O)cc4)nn3)CC2)n1 (some centres undefined),-7.8,i,-3.7,2.4,.,.
CN(CC(=O)Nc1ccc(F)c(F)c1F)C(=O)Cc1ccc2c(c1)OCCO2,-2.6,i,1.3,0.8,.,.
COc1cc(C(=O)NCCC(c2ccccc2)c2ccccc2)cc(OC)c1OC,9.6,i,0.4,2.8,.,.
COc1ccc(NC(=O)NNC(=O)COc2ccc([N+](=O)[O-])c(C)c2)cc1OC,4.7,i,2.9,-1.8,.,.
C=CC[C@H](CC(=O)N(CCO)Cc1ccccc1)C(=O)N[C@@H](COC(=O)[C@@H](CC=C)Cc1ccc(F)cc1)Cc1c[nH]c2ccccc12,53.7,i,1.1,2.6,i,0.0
COc1ccc(C(=O)NCC(C)NC(=O)c2ccc(OC)c(OC)c2)cc1OC (centres undefined),3.6,i,1.3,2.4,.,.
O=C(O)CC(c1ccccc1)N1C(=O)c2ccccc2C1=O (centres undefined),-9.4,i,-5.4,3.8,.,.
CCc1nnc(NC(=O)CCS(=O)(=O)Cc2ccccc2)s1,0.9,+,-4.3,4.0,i,1.0
COc1ccc2nc(Nc3ccccc3OC)sc2c1,1.3,i,-6.0,0.5,.,.
COc1ccc(CSc2nc(CSC)cc(N3CCOCC3)n2)cc1,3.1,+,1.4,7.3,i,0.0
CCN1CCN(c2ccc(S(=O)(=O)N3CCCCC3)cc2NC(=O)/C=C/c2ccc(Cl)cc2)CC1,3.4,+,-2.7,-0.5,i,16.2*
